Laboratory results reported in the M2OR odorant receptor database.

Assays:
Conditions in all cases: stereoisomer not certain
[1] = molecular target: T1, UniProt B2RVX8
T1 sequence (whole entry): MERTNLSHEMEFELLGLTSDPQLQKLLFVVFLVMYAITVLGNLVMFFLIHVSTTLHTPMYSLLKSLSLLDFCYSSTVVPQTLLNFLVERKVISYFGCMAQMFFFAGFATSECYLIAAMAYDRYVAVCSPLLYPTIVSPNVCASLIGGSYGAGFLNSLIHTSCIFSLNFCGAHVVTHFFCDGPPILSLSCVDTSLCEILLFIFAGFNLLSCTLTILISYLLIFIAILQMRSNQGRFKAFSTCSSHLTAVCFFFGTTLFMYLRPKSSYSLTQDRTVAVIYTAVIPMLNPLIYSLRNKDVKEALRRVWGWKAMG
Outline: (§1)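 Transient luciferase assays in mammalian cell lines were common, though methods varied by source. The values come from published papers and their supplementary material, with extra details from the original authors when needed. Responsive refers to a measured signal the original authors judged statistically different from baseline, and non-responsive (inactive) to the remainder.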

[2] = molecular target: T2, UniProt E9PVX1
T2 sequence (whole entry): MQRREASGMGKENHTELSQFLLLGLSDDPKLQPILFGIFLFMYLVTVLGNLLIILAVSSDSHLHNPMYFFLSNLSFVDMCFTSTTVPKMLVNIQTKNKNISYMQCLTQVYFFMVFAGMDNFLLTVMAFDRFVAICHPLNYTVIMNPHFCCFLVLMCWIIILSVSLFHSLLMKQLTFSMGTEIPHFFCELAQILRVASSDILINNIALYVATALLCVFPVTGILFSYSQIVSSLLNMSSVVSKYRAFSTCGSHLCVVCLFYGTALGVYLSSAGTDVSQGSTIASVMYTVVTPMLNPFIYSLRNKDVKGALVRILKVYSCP
Outline: as §1

[3] = molecular target: T3, UniProt E9PZ66
T3 sequence (whole entry): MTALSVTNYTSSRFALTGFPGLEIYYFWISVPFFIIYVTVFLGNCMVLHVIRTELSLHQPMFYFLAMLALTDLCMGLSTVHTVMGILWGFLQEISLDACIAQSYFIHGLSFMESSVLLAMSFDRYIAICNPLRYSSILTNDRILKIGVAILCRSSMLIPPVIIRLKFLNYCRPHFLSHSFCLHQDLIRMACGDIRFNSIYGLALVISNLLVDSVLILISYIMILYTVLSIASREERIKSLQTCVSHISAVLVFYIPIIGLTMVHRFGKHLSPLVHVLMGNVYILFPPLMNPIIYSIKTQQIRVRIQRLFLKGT
Outline: as §1

[4] = molecular target: T4, UniProt E9Q4X7
T4 sequence (whole entry): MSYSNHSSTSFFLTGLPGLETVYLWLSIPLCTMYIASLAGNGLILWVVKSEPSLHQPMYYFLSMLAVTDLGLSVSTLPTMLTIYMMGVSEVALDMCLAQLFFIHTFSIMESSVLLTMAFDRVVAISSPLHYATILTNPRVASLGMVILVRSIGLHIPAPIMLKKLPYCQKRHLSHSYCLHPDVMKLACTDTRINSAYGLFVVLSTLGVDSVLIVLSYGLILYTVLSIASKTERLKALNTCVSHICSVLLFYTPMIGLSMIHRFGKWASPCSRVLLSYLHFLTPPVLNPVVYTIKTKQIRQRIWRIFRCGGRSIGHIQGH
Outline: as §1

[5] = molecular target: T5, UniProt E9Q546
T5 sequence (whole entry): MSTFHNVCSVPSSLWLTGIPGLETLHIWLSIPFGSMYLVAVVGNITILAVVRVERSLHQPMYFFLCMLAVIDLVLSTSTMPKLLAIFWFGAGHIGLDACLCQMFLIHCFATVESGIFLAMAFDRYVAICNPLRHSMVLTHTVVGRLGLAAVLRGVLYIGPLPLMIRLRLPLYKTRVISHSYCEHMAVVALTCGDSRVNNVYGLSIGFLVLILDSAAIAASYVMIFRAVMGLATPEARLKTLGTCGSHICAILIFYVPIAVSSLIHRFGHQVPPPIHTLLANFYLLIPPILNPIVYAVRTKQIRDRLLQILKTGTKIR
Outline: as §1

[6] = molecular target: T6, UniProt E9Q6Z7
T6 sequence (whole entry): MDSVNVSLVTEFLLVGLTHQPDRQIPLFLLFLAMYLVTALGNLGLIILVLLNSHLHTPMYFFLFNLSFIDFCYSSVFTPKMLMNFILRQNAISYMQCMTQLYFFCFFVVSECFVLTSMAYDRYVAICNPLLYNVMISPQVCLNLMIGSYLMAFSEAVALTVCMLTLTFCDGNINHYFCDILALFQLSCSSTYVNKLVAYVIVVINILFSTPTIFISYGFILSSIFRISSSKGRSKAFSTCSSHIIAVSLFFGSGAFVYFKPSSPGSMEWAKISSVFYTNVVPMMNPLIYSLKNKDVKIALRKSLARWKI
Outline: as §1

[7] = molecular target: T7, UniProt K7N609
T7 sequence (whole entry): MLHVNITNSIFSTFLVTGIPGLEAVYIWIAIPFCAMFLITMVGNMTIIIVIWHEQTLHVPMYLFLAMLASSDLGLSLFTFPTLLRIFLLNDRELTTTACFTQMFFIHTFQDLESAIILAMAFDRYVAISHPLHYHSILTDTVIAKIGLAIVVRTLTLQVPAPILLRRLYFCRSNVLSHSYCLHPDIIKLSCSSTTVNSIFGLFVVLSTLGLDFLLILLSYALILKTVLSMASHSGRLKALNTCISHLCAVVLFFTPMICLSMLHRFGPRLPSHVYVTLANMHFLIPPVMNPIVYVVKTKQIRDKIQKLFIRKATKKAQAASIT
Outline: as §1

[8] = molecular target: T8, UniProt L7MU75
T8 sequence (whole entry): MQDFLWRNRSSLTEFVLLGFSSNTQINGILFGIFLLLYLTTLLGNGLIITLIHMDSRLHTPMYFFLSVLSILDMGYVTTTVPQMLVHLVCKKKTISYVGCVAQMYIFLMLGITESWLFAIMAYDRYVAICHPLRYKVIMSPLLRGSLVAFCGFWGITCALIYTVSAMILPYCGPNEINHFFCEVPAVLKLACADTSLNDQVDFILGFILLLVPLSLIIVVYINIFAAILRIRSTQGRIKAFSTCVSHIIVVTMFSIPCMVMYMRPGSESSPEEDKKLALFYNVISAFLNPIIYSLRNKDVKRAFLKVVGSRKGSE
Outline: as §1

[9] = molecular target: T9, UniProt L7N210
T9 sequence (whole entry): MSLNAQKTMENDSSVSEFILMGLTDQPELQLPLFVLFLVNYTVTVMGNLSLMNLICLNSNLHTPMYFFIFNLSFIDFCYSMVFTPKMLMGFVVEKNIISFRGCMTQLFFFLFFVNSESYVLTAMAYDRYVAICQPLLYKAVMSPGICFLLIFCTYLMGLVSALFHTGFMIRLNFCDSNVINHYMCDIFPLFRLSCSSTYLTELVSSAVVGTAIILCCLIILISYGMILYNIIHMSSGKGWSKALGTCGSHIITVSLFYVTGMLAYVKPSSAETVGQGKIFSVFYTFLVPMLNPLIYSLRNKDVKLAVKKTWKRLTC
Outline: as §1

[10] = molecular target: T10, UniProt Q3KPB0
T10 sequence (whole entry): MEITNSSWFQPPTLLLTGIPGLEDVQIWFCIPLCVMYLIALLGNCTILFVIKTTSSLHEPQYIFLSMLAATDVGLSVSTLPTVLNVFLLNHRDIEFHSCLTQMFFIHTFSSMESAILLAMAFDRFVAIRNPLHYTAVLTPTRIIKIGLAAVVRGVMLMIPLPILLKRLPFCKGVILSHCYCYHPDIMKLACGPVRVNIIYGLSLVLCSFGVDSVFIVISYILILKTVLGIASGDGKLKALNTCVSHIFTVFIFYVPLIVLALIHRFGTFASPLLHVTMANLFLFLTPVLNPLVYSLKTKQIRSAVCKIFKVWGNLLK
Outline: as §1

[11] = molecular target: T11, UniProt Q3U0P3
T11 sequence (whole entry): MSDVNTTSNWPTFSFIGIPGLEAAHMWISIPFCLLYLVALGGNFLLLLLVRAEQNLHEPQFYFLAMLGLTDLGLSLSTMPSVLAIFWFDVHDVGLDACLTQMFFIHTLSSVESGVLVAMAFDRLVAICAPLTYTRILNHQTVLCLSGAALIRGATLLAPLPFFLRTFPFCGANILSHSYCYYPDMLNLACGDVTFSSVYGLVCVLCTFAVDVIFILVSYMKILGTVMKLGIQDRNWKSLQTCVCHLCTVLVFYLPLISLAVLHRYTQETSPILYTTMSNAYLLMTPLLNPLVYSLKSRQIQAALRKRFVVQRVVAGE
Outline: as §1

[12] = molecular target: T12, UniProt Q7TQU8
T12 sequence (whole entry): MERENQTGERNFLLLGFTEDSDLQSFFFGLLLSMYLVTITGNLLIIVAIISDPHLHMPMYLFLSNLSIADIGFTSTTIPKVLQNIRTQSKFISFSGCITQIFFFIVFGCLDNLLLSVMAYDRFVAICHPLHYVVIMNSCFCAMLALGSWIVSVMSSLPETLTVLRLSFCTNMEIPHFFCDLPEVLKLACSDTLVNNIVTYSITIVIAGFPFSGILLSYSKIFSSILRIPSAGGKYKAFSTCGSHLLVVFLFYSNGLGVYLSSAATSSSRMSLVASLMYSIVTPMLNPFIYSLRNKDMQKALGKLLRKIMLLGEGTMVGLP
Outline: as §1

[13] = molecular target: T13, UniProt Q7TQV4
T13 sequence (whole entry): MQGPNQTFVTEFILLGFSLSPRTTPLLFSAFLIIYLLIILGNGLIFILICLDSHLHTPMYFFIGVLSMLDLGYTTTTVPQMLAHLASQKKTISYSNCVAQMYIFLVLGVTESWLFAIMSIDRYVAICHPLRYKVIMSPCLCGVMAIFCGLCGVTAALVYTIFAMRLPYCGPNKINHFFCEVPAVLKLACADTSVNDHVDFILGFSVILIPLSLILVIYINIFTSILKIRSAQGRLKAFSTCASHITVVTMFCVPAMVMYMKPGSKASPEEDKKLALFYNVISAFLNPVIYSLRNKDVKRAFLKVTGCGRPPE
Outline: as §1

[14] = molecular target: T14, UniProt Q7TR71
T14 sequence (whole entry): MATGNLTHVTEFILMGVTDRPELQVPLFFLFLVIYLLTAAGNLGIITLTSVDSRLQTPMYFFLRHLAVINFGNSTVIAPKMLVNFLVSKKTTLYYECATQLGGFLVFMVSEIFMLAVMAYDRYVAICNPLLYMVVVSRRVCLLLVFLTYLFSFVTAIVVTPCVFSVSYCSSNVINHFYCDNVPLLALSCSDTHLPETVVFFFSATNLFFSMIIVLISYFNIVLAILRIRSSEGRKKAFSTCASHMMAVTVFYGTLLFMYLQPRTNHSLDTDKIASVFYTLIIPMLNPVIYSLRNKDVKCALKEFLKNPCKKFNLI
Outline: as §1

[15] = molecular target: T15, UniProt Q7TR79
T15 sequence (whole entry): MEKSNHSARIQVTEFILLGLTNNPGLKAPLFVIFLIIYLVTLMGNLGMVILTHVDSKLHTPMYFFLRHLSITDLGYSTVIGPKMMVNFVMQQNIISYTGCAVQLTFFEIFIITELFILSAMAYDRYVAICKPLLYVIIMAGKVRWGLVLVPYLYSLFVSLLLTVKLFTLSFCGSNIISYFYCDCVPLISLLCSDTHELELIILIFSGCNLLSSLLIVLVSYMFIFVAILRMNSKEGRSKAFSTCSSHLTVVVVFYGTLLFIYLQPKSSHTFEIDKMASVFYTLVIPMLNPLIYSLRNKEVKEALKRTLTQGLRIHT
Outline: as §1

[16] = molecular target: T16, UniProt Q7TRA3
T16 sequence (whole entry): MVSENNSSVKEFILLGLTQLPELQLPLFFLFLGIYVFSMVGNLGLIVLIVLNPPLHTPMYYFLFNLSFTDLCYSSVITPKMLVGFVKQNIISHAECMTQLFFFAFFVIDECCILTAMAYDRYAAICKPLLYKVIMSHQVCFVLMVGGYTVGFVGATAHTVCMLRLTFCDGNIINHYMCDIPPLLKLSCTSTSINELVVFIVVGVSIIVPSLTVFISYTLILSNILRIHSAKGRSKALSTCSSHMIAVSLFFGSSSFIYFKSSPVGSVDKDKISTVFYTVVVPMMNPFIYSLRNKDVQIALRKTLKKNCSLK
Outline: as §1

[17] = molecular target: T17, UniProt Q7TRE4
T17 sequence (whole entry): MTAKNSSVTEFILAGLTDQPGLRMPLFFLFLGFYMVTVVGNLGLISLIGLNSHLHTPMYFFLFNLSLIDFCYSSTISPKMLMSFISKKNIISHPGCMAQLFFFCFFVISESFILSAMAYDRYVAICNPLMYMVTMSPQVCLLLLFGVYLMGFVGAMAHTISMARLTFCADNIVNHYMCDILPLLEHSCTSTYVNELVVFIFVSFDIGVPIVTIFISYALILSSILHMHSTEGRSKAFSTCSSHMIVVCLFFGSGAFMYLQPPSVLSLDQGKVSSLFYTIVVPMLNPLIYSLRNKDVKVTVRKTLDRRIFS
Outline: as §1

[18] = molecular target: T18, UniProt E9Q9Z6
T18 sequence (whole entry): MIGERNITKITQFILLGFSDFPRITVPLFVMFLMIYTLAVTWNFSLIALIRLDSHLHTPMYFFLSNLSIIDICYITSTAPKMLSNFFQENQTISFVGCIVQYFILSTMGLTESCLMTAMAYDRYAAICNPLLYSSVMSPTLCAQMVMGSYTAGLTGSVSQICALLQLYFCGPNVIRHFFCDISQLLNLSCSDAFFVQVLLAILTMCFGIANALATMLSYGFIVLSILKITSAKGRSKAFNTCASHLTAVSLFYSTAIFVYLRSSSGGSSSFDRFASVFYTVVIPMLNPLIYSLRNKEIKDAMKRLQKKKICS
Outline: as §1
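Further: active if original authors judged signal statistically different from baseline.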

SMILES	odorant receptor agonist call [1]	odorant receptor agonist call [2]	odorant receptor agonist call [3]	odorant receptor agonist call [4]	odorant receptor agonist call [5]	odorant receptor agonist call [6]	odorant receptor agonist call [7]	odorant receptor agonist call [8]	odorant receptor agonist call [9]	odorant receptor agonist call [10]	odorant receptor agonist call [11]	odorant receptor agonist call [12]	odorant receptor agonist call [13]	odorant receptor agonist call [14]	odorant receptor agonist call [15]	odorant receptor agonist call [16]	odorant receptor agonist call [17]	odorant receptor agonist call [18]
C=CCOC(=O)Cc1ccccc1	inactive	inactive	inactive	inactive	inactive	inactive	inactive	inactive	inactive	inactive	inactive	inactive	inactive	inactive	inactive	inactive	inactive	
Cc1c([N+](=O)[O-])c(C)c([N+](=O)[O-])c(C(C)(C)C)c1[N+](=O)[O-]																		active
